Activity, viability and Papp data for two compounds are collected here from ChEMBL document CHEMBL3739301, “Design, synthesis and biological evaluation of tricyclic diterpene derivatives as novel neuroprotective agents against ischemic brain injury” (Eur J Med Chem, 2015).

Calls of active or inactive are those of the source. The calls are words filed in the database; no cut-off is given here.

In data set [1] the test system is neuronal. Put plainly: Neuroprotective activity against glutamate-induced neuronal cell death in Sprague-Dawley rat CGN cells assessed as increase in GSH level at 10 uM preincubated for 24 hrs followed by glutamate challenge measured after 24 hrs. The data set is classed as functional, cell-based. An outline of the steps:
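Granule neurons pretreated 24 h with […] compound, then […] for 24 h. Lysed in buffer containing protease inhibitor cocktail; protein determined by BCA. SOD activity and GSH level measured with commercial kits. n = 3, mean ± SD.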

Data set [2] concerns Rattus norvegicus. Kind of data set: Antioxidant activity in Sprague-Dawley rat transient middle cerebral artery occlusion model assessed as […] in GSH level in ipsilateral cortex at 10 mg/kg, iv measured at 24 hrs post middle cerebral artery occlusion. The data set is classed as functional, organism-based. An outline of the steps:
(§1)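 Rat tMCAO: 2 h suture occlusion, then reperfusion. Dosing iv at 2, 4 and 6 h after onset, 10 mg/kg (DMSO) or 3 mg/kg (saline). At 24 h the ipsilateral cortex was lysed in RIPA buffer and protein quantified by BCA. GSH concentration and SOD activity were then measured with commercial kits.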

Data set [3] is described as follows: Neuroprotective activity against oxygen-glucose deprivation-induced neuronal cell death in Sprague-Dawley rat CGN cells assessed as cell viability at 1 uM preincubated for 24 hrs followed by induction of oxygen-glucose deprivation measured after 24 hrs by MTT assay (reference value: 48.7%). The data set is classed as functional. The conditions noted are these: read-out: Activity. Background: Formazan colour is commonly taken as a measure of viable cells.

A short description of data set [4]: Neuroprotective activity against glutamate-induced neuronal cell death in Sprague-Dawley rat CGN cells assessed as cell viability at 10 uM preincubated for 24 hrs followed by glutamate challenge measured after 24 hrs by MTT assay (reference value: 40.4%). The data set is classed as functional. Particulars: read-out: Activity.
Data set [5] relates to Rattus norvegicus. Kind of data set: Anti-ischemic activity in Sprague-Dawley rat transient middle cerebral artery occlusion model assessed as reduction in infarct volume at 10 mg/kg, iv administered for 2 to 6 hrs post middle cerebral artery occlusion measured at 24 hrs by TTC staining-based morphometric analysis. The conditions noted are these: in vivo. The data set is classed as organism-based. Set-up: scale not given: the % may be the effect or the level left. An outline of the steps: (§2)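 Male Sprague-Dawley rats (260-280 g), middle cerebral artery occluded 2 h by intraluminal nylon monofilament, then reperfused; body temperature held at 37 C. Drug given iv at 2, 4 and 6 h after ischemia onset (test agent in DMSO, edaravone in saline; vehicle controls). Neurological scoring at 24 h; 2 mm coronal slices stained with 2% TTC 20 min at 37 C, formalin-fixed; infarct volume by morphometry; n = 8-12.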

Data set [6] in a line: Neuroprotective activity against oxygen-glucose deprivation-induced neuronal cell death in Sprague-Dawley rat CGN cells assessed as cell viability at 10 uM preincubated for 24 hrs followed by induction of oxygen-glucose deprivation measured after 24 hrs by MTT assay (reference value: 48.7%). The conditions noted are these: read-out: Activity. Type of data set: functional.

Data set [7] in a line: Neuroprotective activity against nutrient deprivation-induced neuronal cell death in Sprague-Dawley rat CGN cells at 10 uM preincubated for 24 hrs followed by induction of nutrient deprivation measured after 24 hrs relative to control. The data set is classed as functional. An outline of the steps: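 Primary rat cerebellar granule neurons (8-day-old Sprague-Dawley pups, DIV 6-8) pretreated 24 h with compound (0.1% DMSO final), then deprived of B27 serum substitute for 24 h. MTT viability (0.5 mg/ml, 4 h) read at 570 nm against control = 100%; neuroprotection percentage derived from the basal deprived value; mean ± SD, n = 3.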

Data set [8] can be described thus: Neuroprotective activity in Sprague-Dawley rat CGN cells assessed as upregulation of HO-1 expression after 24 hrs by Western blot analysis. The data set is classed as functional, cell-based. In outline: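 Primary granule neurons treated with a concentration series for 24 h, lysed in RIPA buffer, protein by BCA. Separated on 15% SDS-PAGE, transferred to PVDF, blocked in 5% BSA. Primary antibody overnight at 4 °C, secondary 30 min at room temperature; chemiluminescent detection. HO-1 quantified by densitometry normalized to β-actin. n = 3, mean ± SD.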

Data set [9] in a line: Neuroprotective activity against oxygen-glucose deprivation-induced neuronal cell death in Sprague-Dawley rat CGN cells at 10 uM preincubated for 24 hrs followed by induction of oxygen-glucose deprivation measured after 24 hrs relative to control. Type of data set: functional.
Data set [10] is described as follows: Cytotoxicity against Sprague-Dawley rat CGN cells at <10 uM after 72 hrs by MTT assay. Type of data set: cell-based. An outline of the steps: (§3)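 Primary cerebellar granule neurons from 8-day SD rat pups; cytosine arabinoside […] added at 24 h, used at DIV 6–8. Cells exposed to a concentration series for 72 h, 0.1% DMSO final. Viability by MTT (0.5 mg/ml, 4 h, 37 °C); formazan dissolved in DMSO, OD 570 nm. n = 3, mean ± SD.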

In data set [11] the test system is Rattus norvegicus. Kind of data set: Antioxidant activity in Sprague-Dawley rat transient middle cerebral artery occlusion model assessed as […] in SOD level in ipsilateral cortex at 10 mg/kg, iv measured at 24 hrs post middle cerebral artery occlusion. Type of data set: functional, organism-based. In outline:
as §1

For data set [12], the system named is neuronal. Kind of data set: Neuroprotective activity against glutamate-induced neuronal cell death in Sprague-Dawley rat CGN cells assessed as increase in SOD level at 10 uM preincubated for 24 hrs followed by glutamate challenge measured after 24 hrs. Type of data set: functional, cell-based.
Data set [13] has as its system Rattus norvegicus. Put plainly: Toxicity in Sprague-Dawley rat transient middle cerebral artery occlusion model at 10 mg/kg, iv. Particulars: in vivo. Type of data set: organism-based.
A short description of data set [14]: Cytotoxicity against Sprague-Dawley rat CGN cells at 50 to 100 uM after 72 hrs by MTT assay. Type of data set: cell-based. In outline:
as §3

The subject of data set [15] is neuronal. Kind of data set: Neuroprotective activity against glutamate-induced neuronal cell death in Sprague-Dawley rat CGN cells assessed as increase in cell viability preincubated for 24 hrs followed by glutamate challenge measured after 24 hrs by MTT assay. The data set is classed as functional, cell-based.
The nature of data set [16]: Permeability of the compound at 25 ug/ml after 18 hrs by PAMPA assay. The data set is classed as ADME. The conditions noted are these: read-out: permeability. (PAMPA measures passive passage across an artificial lipid membrane.)
The subject of data set [17] is Rattus norvegicus. Kind of data set: Anti-ischemic activity in Sprague-Dawley rat transient middle cerebral artery occlusion model assessed as reduction in neurological deficit at 10 mg/kg, iv administered for 2 to 6 hrs post middle cerebral artery occlusion measured at 24 hrs. The data set is classed as functional, organism-based. An outline of the steps: (§4)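 Male SD rats (260–280 g); intraluminal nylon suture (~0.26 mm, round tip) occluded MCA for 2 h, then withdrawn for reperfusion, body temperature held at 37 °C. Given iv at 2, 4 and 6 h after ischemia onset; 10 mg/kg in DMSO or 3 mg/kg in saline; DMSO or saline vehicle controls. Neurological score at 24 h after MCAO; n = 8–12, mean ± SD.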

Data set [18] can be described thus: Neuroprotective activity against glutamate-induced neuronal cell death in Sprague-Dawley rat CGN cells at 10 uM preincubated for 24 hrs followed by glutamate challenge measured after 24 hrs relative to control. Type of data set: functional.
Data set [19] is described as follows: Neuroprotective activity against oxygen-glucose deprivation-induced neuronal cell death in Sprague-Dawley rat CGN cells assessed as cell viability at 50 uM preincubated for 24 hrs followed by induction of oxygen-glucose deprivation measured after 24 hrs by MTT assay (reference value: 48.7%). The data set is classed as functional. Particulars: read-out: Activity.

Data set [20] can be described thus: Neuroprotective activity against glutamate-induced neuronal cell death in Sprague-Dawley rat CGN cells assessed as cell viability at 50 uM preincubated for 24 hrs followed by glutamate challenge measured after 24 hrs by MTT assay (reference value: 40.4%). The data set is classed as functional. The conditions noted are these: read-out: Activity.
A short description of data set [21]: Neuroprotective activity against oxygen-glucose deprivation-induced neuronal cell death in Sprague-Dawley rat CGN cells at 50 uM preincubated for 24 hrs followed by induction of oxygen-glucose deprivation measured after 24 hrs relative to control. Type of data set: functional.
Data set [22] deals with Rattus norvegicus. Kind of data set: Anti-ischemic activity in Sprague-Dawley rat transient middle cerebral artery occlusion model assessed as reduction in infarct volume at 3 mg/kg, iv administered for 2 to 6 hrs post middle cerebral artery occlusion measured at 24 hrs by TTC staining-based morphometric analysis. The data set is classed as organism-based. Particulars: in vivo. An outline of the steps:
as §2

In data set [23] the test system is Rattus norvegicus. Kind of data set: Antioxidant activity in Sprague-Dawley rat transient middle cerebral artery occlusion model assessed as […] in GSH level in ipsilateral cortex at 3 mg/kg, iv measured at 24 hrs post middle cerebral artery occlusion. Type of data set: functional, organism-based. In outline: as §1
A short description of data set [24]: Neuroprotective activity against glutamate-induced neuronal cell death in Sprague-Dawley rat CGN cells at 50 uM preincubated for 24 hrs followed by glutamate challenge measured after 24 hrs relative to control. The data set is classed as functional.
Data set [25] deals with Rattus norvegicus. Put plainly: Antioxidant activity in Sprague-Dawley rat transient middle cerebral artery occlusion model assessed as […] in SOD level in ipsilateral cortex at 3 mg/kg, iv measured at 24 hrs post middle cerebral artery occlusion. Type of data set: functional, organism-based. An outline of the steps:
as §1

The test system of data set [26] is Rattus norvegicus. Kind of data set: Anti-ischemic activity in Sprague-Dawley rat transient middle cerebral artery occlusion model assessed as reduction in neurological deficit at 3 mg/kg, iv administered for 2 to 6 hrs post middle cerebral artery occlusion measured at 24 hrs. Type of data set: functional, organism-based. An outline of the steps:
as §4

On to `CCCCNC(=O)c1cc2c(cc1OC)[C@@]1(C)CC[C@H](O)C(C)(C)[C@@H]1CC2`, for which the result with neuronal [1], with Rattus norvegicus [2], in the data set on Rattus norvegicus [11], in the data set with neuronal [12] and in the data set with Rattus norvegicus [17] was Active. Moreover, the viability at 1 µM in data set [3] turned out to be 58.9%. The figures for the viability at 10 µM in data set [4] and in data set [6] were 94.1% and 87.4%, respectively. Besides, the Activity was 44% in the data set with Rattus norvegicus [5]; 25.9% in data set [7]; “Dose-dependent effect” in data set [8]; 75.4% in data set [9]; “Non-toxic” in data set [10]; “Non-toxic” with Rattus norvegicus [13]. Besides, the figures for the Activity result (in data set [14]; with neuronal [15]; in data set [18]) were “Toxic”, “Dose-dependent effect” and 90.1%, respectively. Moreover, the Papp at 18 h, 25 ug/ml in data set [16] worked out at 11.3 ×10⁻⁶ cm/s.
`CC1=NN(c2ccccc2)C(=O)C1` [EDARAVONE]: the viability at 50 µM in data set [19] worked out at 85.8%; in data set [20], 86.7%. Further, the figures for the Activity (in data set [21]; in the data set on Rattus norvegicus [22]; in data set [24]) were 72.3%, “Active” and 77.7%, respectively. For the same compound, the result in the data set on Rattus norvegicus [23], in the data set on Rattus norvegicus [25] and with Rattus norvegicus [26] was Active.
